This is an account of results in ChEMBL document CHEMBL1144211, “Overcoming hERG issues for brain-penetrating cathepsin S inhibitors: 2-cyanopyrimidines. Part 2” (Bioorg Med Chem Lett, 2008).

Type in all cases: ADME, organism-based
The nature of data set [1]: Cmax in Sprague-Dawley rat at 10 mg/kg, po. Details: dose 10 mg/kg, route oral. The conditions noted are these: in vivo. The gist of the method:
(§1)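 PK parameters in male Sprague–Dawley rats after intravenous dosing at 1 mg/kg and after oral dosing. Parameters derived were Vdss, apparent half-life, oral Cmax and estimated bioavailability.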

Data set [2] in a line: Plasma concentration in Sprague-Dawley rat at 10 mg/kg, po after 1 hr. Also noted: dose 10 mg/kg, route oral. The gist of the method:
(§2)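 Sprague–Dawley rats received a single oral dose of 10 mg/kg. Plasma and brain concentrations (nM) were measured at 1 h and 3 h after dosing. Values are means of n = 3.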

Data set [3] can be described thus: Volume of distribution at steady state in Sprague-Dawley rat at 1 mg/kg, iv. Details: dose 1 mg/kg, route intravenous. The note with it: in vivo, read-out: Vdss. In a few lines:
as §1

Data set [4] can be described thus: Plasma clearance in Sprague-Dawley rat at 1 mg/kg, iv or 10 mg/kg, po.
A short description of data set [5]: Drug level in Sprague-Dawley rat brain at 10 mg/kg, po after 1 hr. Also noted: dose 10 mg/kg, route oral. The note with it: read-out: Drug uptake. The gist of the method: as §2
Data set [6] in a line: Half life in Sprague-Dawley rat at 1 mg/kg, iv. The conditions noted are these: in vivo. Also noted: dose 1 mg/kg, route intravenous. The gist of the method:
as §1

Data set [7] in a line: Plasma concentration in Sprague-Dawley rat at 10 mg/kg, po after 3 hrs. Also noted: dose 10 mg/kg, route oral. The gist of the method:
as §2

Data set [8] in a line: AUC in Sprague-Dawley rat at 10 mg/kg, po. Details: dose 10 mg/kg, route oral. The note with it: plasma.
The nature of data set [9]: Oral bioavailability in Sprague-Dawley rat at 10 mg/kg. The note with it: in vivo. The gist of the method:
as §1

The nature of data set [10]: Drug level in Sprague-Dawley rat brain at 10 mg/kg, po after 3 hrs. Also noted: dose 10 mg/kg, route oral. The note with it: read-out: Drug uptake. In a few lines: as §2

On to `CNC(=O)c1c(NCC2CCC3(CCC3)CC2)nc(C#N)nc1OCC1CCN(C)CC1`, for which the highest level in data set [1] (Cmax) was 461 nM. The concentration at 1 h was determined as 346 nM in data set [2] and 124 nM in [5]. Moreover, the Vd in data set [3] turned out to be 9.8 L/kg. The same compound had a clearance in [4] of 18.3 mL/min/kg. For the same compound, the half-life (in general, the time in which the quantity being followed falls by half) in data set [6] is 6.7 h. The concentration at 3 h was determined as 308 nM in [7] and 718 nM in data set [10]. The AUC (in general, concentration integrated over time) in [8] amounted to 8.24 µM·h. Further, in data set [9], the bioavailability (usually dose-corrected exposure relative to a reference, in per cent) was found to be 40%.

On to `CNC(=O)c1c(NCC2CCC3(CCC3)CC2)nc(C#N)nc1OCC1CCN(C(C)=O)CC1`, for which the concentration at 1 h in [2] was determined as 169 nM; in data set [5], 27 nM. The figures for the concentration at 3 h in data set [7] and in data set [10] were 80 nM and less than 13 nM, respectively.

For `CNC(=O)c1c(NCC2CCC3(CCC3)CC2)nc(C#N)nc1OCCO`, the highest level in data set [1] (Cmax) was 907 nM. The concentration at 1 h in data set [2] was determined as 283 nM; in [5] it was 692 nM. In addition, the Vd in [3] was determined as 1.2 L/kg. Further, the clearance in data set [4] was 25 mL/min/kg. In [6], this compound had a half-life of 1.5 h. Moreover, the figures for the concentration at 3 h in data set [7] and in data set [10] were 170 nM and 849 nM, respectively. For the same compound, the AUC in [8] was determined as 2.5 µM·h. For the same compound, the bioavailability in data set [9] was found to be 14%.

In the case of `CNC(=O)c1c(NCC2CCC3(CCC3)CC2)nc(C#N)nc1OCC1CCNCC1`, the concentration at 1 h in data set [2] is 28 nM; in [5], less than 13 nM. The concentration at 3 h in data set [7] was 61 nM; in data set [10], less than 13 nM.

For the compound `CNC(=O)c1c(NCC2CCC3(CCC3)CC2)nc(C#N)nc1OCC1CCN(C(C)C)CC1`, the highest level in [1] (Cmax) was 298 nM. Also, the concentration at 1 h in data set [2] came out at 191 nM; in data set [5], 67 nM. The Vd in data set [3] stood at 9.3 L/kg. The clearance in data set [4] is 10 mL/min/kg. Besides, the half-life in data set [6] is 11.8 h. Further, the concentration at 3 h came to 381 nM in [7] and 455 nM in [10]. In data set [8], this compound displayed an AUC of 8.08 µM·h. In data set [9], this compound registered a bioavailability of 24%.

Turning to `CNC(=O)c1c(NCC2CCC3(CCC3)CC2)nc(C#N)nc1OC1CC(C)(C)NC(C)(C)C1`, the concentration at 3 h is 287 nM in data set [7] and 164 nM in [10].
